Assay results taken from ChEMBL document CHEMBL5380787, “Optimized M24B Aminopeptidase Inhibitors for CARD8 Inflammasome Activation” (J Med Chem, 2023).
Activity calls are given as the source filed them. No cut-off for these calls is given here.

Experiments:
[1] = tested on: THP-1; experiment: Induction of pyroptosis in human THP-1 cells assessed as LDH release at 20 uM incubated for 24 hrs; type: functional, cell-based
Outline: (§1)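 Cells (MV4;11, OCI-AML2 or THP-1; WT or the knockout named) plated at 5 × 10^5 cells/well and exposed to 20 μM compound for 24 h. LDH in the supernatant was measured relative to a Triton X-100 lysis control. For immunoblots, cells were washed in PBS, sonicated, protein-normalized, run on SDS-PAGE and probed for GSDMD cleavage. n = 3.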

[2] = tested on: OCI-AML2; experiment: Induction of cell death in human OCI-AML2 cells assessed as reduction in cell viability incubated for 24 hrs by celltiter-glo assay; type: functional, cell-based
Outline: (§2)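 OCI-AML2 cells, WT or CARD8−/−, were grown in RPMI 1640 with 10% FBS and plated at 2000 cells/well. Compound was added over a range of concentrations for 24 h, and viability was then read by CellTiter-Glo luminescence. Means ± SEM, n = 3.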

[3] = tested on: OCI-AML2; experiment: Cytotoxicity against human OCI-AML2 cells assessed as reduction in cell viability at 1 uM incubated for 24 hrs by celltiter-glo assay relative to control; type: functional
Outline: (§3)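 Single-dose viability screen. MV4;11 or OCI-AML2 cells at 2000 cells/well were exposed to 1 μM compound for 24 h. Viability was read by CellTiter-Glo luminescence and expressed as percent inhibition. Values are means of three biological replicates.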

[4] = tested on: THP-1; experiment: Induction of pyroptosis in PEPD/XPNPEP1 knockout human THP-1 cells assessed as GSDMD clevage at 20 uM incubated for 24 hrs by immunoblot analysis; type: functional, cell-based; outline: as §1
[5] = tested on: THP-1; experiment: Induction of pyroptosis in CARD8 knockout human THP-1 cells assessed as GSDMD cleavage at 20 uM incubated for 24 hrs by immunoblot analysis; type: functional, cell-based; outline: as §1
[6] = tested on: MV4-11; experiment: Induction of cell death in CASP1 knockout human MV4-11 cells assessed as increase in PI uptake at 6.25 uM incubated for 6 hrs by PI staining based fluorescence analysis; type: functional
Outline: (§4)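 PI flux assay. 2 × 10^4 MV4;11 (WT, CARD8−/− or CASP1−/−) or OCI-AML2 cells in RPMI were given compound at 6.25 μM plus PI at 10 μM final. Fluorescence (Ex/Em 535/617 nm) was read every 5 min at 37 °C for 6 h, baseline-corrected to DMSO and normalized to the maximum response. n = 3.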

[7] = tested on: OCI-AML2; experiment: Induction of pyroptosis in CARD8 knockout human OCI-AML2 cells assessed as GSDMD cleavage at 20 uM incubated for 24 hrs by immunoblot analysis; type: functional, cell-based; outline: as §1
[8] = tested on: MV4-11; experiment: Induction of pyroptosis in CARD8 knockout human MV4-11 cells assessed as GSDMD cleavage at 20 uM incubated for 24 hrs by immunoblot analysis; type: functional, cell-based; outline: as §1
[9] = tested on: T-cell; experiment: Induction of pyroptosis in human T cells expressing CARD8 assessed as GSDMD cleavage at 20 uM incubated for 24 hrs by immunoblot analysis; type: functional, cell-based
Outline: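 Resting human primary T cells (>90% purity) were thawed and cultured in RPMI-1640 with 10% FBS and 30 U/mL IL-2. They were exposed to 20 μM compound for 24 h, lysed, and immunoblotted for GSDMD cleavage.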

[10] = tested on: THP-1; experiment: Induction of pyroptosis in PEPD/XPNPEP1 knockout human THP-1 cells assessed as LDH release at 20 uM incubated for 24 hrs; type: functional, cell-based; outline: as §1
[11] = tested on: THP-1; experiment: Induction of pyroptosis in PEPD knockout human THP-1 cells assessed as LDH release at 20 uM incubated for 24 hrs; type: functional, cell-based; outline: as §1
[12] = tested on: HEK-293T; experiment: Induction of pyroptosis in human HEK293T cells expressing CASP1 and GSDMD cotransfected with dTAG-CARD8ZUC and CARD8 FIIND S297A assessed as destabilization of DPP9-CARD8 ternary complex by measuring GSDMD clevage at 20 uM incubated for 6 hrs in presence of dTAG13 by immunoblot analysis; type: functional, cell-based
[13] = tested on: MV4-11; experiment: Induction of pyroptosis in human MV4-11 cells assessed as GSDMD cleavage at 20 uM incubated for 24 hrs by immunoblot analysis; type: functional, cell-based; outline: as §1
[14] = tested on: MV4-11; experiment: Induction of pyroptosis in CARD8 knockout human MV4-11 cells assessed as LDH release at 20 uM incubated for 24 hrs; type: functional, cell-based; outline: as §1
[15] = tested on: THP-1; experiment: Induction of pyroptosis in XPNPEP1 knockout human THP-1 cells assessed as LDH release at 20 uM incubated for 24 hrs; type: functional, cell-based; outline: as §1
[16] = tested on: MV4-11; experiment: Induction of cell death in CARD8 knockout human MV4-11 cells assessed as increase in PI uptake at 6.25 uM incubated for 6 hrs by PI staining based fluorescence analysis; type: functional; outline: as §4
[17] = tested on: THP-1; experiment: Induction of pyroptosis in XPNPEP1 knockout human THP-1 cells assessed as GSDMD clevage at 20 uM incubated for 24 hrs by immunoblot analysis; type: functional, cell-based; outline: as §1
[18] = tested on: THP-1; experiment: Induction of pyroptosis in CARD8 knockout human THP-1 cells harboring dox-inducible […] E274R mutant assessed as GSDMD cleavage at 20 uM pretreated with doxycycline for 16 hrs followed by compound addition and measured after 6 hrs by immunoblot analysis; type: functional, cell-based
Outline: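 CARD8−/− THP-1 cells carrying a doxycycline-inducible CARD8 E274R mutant were exposed or not to DOX at 100 ng/mL for 16 h. Compound was then added at 20 μM for 6 h, followed by LDH release and immunoblot analysis.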

[19] = tested on: MV4-11; experiment: Cytotoxicity against human MV4-11 cells assessed as reduction in cell viability at 1 uM incubated for 24 hrs by celltiter-glo assay relative to control; type: functional; outline: as §3
[20] = tested on: THP-1; experiment: Induction of pyroptosis in PEPD knockout human THP-1 cells assessed as GSDMD clevage at 20 uM incubated for 24 hrs by immunoblot analysis; type: functional, cell-based; outline: as §1
[21] = tested on: THP-1; experiment: Induction of pyroptosis in CARD8 knockout human THP-1 cells assessed as LDH release at 20 uM incubated for 24 hrs; type: functional, cell-based; outline: as §1
[22] = tested on: THP-1; experiment: Induction of pyroptosis in DPP8/9 knockout human THP-1 cells assessed as GSDMD clevage at 20 uM incubated for 24 hrs by immunoblot analysis; type: functional, cell-based; outline: as §1
[23] = tested on: RAW264.7; experiment: Induction of pyroptosis in mouse RAW264.7 cells expressing NLRP1B allele 1 assessed as GSDMD clevage at 20 uM incubated for 24 hrs by immunoblot analysis; type: functional, cell-based
Outline: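 RAW264.7 cells, grown in DMEM with 10% FBS, plated at 5 × 10^5 cells/well and exposed to 20 μM compound for 24 h. Supernatant LDH was measured relative to a Triton X-100 lysis control; lysates were immunoblotted for GSDMD cleavage. n = 3.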

[24] = tested on: BMDM; experiment: Induction of pyroptosis in C57BL/6J mouse BMDM cells expressing NLRP1A and NLRP1B allele 2 assessed as GSDMD clevage at 20 uM incubated for 24 hrs by immunoblot analysis; type: functional, cell-based
Outline: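 Bone marrow cells from femurs and tibias of 7–12-week-old C57BL/6J mice were RBC-lysed and differentiated for 6 days at 37 °C in DMEM with 10% FBS and 15–20% L-cell medium, then replated. Cells were exposed to 20 μM compound for 24 h. Read-outs were LDH release against a lysis control and GSDMD immunoblot.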

[25] = tested on: OCI-AML2; experiment: Induction of cell death in CARD8 knockout human OCI-AML2 cells assessed as reduction in cell viability incubated for 24 hrs by celltiter-glo assay; type: functional, cell-based; outline: as §2

Compound	Activity [1]	Activity [2]	Activity [3] [%]	Activity [4]	Activity [5]	Activity [6]	Activity [7]	Activity [8]	Activity [9]	Activity [10]	Activity [11]	Activity [12]	Activity [13]	Activity [14]	Activity [15]	Activity [16]	Activity [17]	Activity [18]	Activity [19] [%]	Activity [20]	other results
COC(=O)[C@H](CC(C)C)NC(=O)[C@@H]1CCCN1C(=O)[C@@H](O)[C@H](N)CC(C)C	Active	Active	37	inactive	inactive	inactive	inactive	inactive	Active	inactive	Active	Active	Active	inactive	Active	inactive	Active	inactive	45	Active	Activity [21]: inactive; Activity [22]: inactive; Activity [23]: inactive; Activity [24]: inactive; Activity [25]: inactive
COC(=O)[C@@H]1CCCN1C(=O)[C@@H](O)[C@H](N)CC(C)C	Active	Active	42	inactive	inactive	inactive	inactive	inactive	Active	inactive	Active	Active	Active	inactive	Active	inactive	Active	inactive	72	Active	Activity [21]: inactive; Activity [22]: inactive; Activity [23]: inactive; Activity [24]: inactive; Activity [25]: inactive
